SENP8 block-1: inhibitors of human SENP8 protease. Q96LD8. recombinant SENP8, Nedd8 substrate fluorescence. inhibition, % at 20 µM. 360,000 compounds, 0.64% hits; in the data active = inhibition mostly above about 40%, no sharp cut-off; inactive = mostly below about 27%
Target sequence (Q96LD8 whole entry, looked up): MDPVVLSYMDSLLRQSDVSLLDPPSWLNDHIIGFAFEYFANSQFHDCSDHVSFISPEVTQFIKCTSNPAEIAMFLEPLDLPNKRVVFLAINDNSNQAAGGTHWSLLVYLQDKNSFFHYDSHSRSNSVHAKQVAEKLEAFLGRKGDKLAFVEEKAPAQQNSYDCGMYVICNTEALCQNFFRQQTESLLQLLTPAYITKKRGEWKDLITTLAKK
SENP6 block: SENP6 protease inhibition; inhibition, % at 10 µM; Q9GZR1; Recombinant SENP6 catalytic domain, aminoluciferin luminescence; 330,000 compounds, 1.8% hits;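 active = inhibition above about 50% at the single tested dose, limit read from the data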;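 also: plate controls were DMSO wells with enzyme for no effect and DMSO wells lacking enzyme for full effect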
SENP1 inh: inhibitors of human SENP1 SUMO protease catalytic domain | Q9P0U3 | 360,000 compounds, 0.21% hits | inhibition, % at 10 µM | recombinant SENP1 catalytic domain, CyPet-SUMO1-YPet FRET cleavage;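 active = inhibition at least 30% at 10 µM, raw YFP signal under a set limit, fluorescence ratio 0.5 to 1.5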;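 also: 0% = enzyme with DMSO and 100% = no enzyme wells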
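Material – human SENP1 catalytic domain · Input – SENP1 enzyme, 20 pM final · Compound dosing – single concentration of 10 µM compound, 0.5% DMSO final · Timing – enzyme reaction for 50 min at room temperature, dark · Measured by – FRET fluorescence in CFP and YFP emission channels · Control set – no-enzyme wells low, DMSO-plus-enzyme wells high control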
SENP8 block-2: inhibitors of human SENP8 protease; Q96LD8; inhibition, % at 10 µM; 330,000 compounds, 1.2% hits; purified SENP8, Z-RLRGG-aminoluciferin cleavage, luminescence; in the data active = inhibition above about 50%
SENP7 block: blocks the human protease SENP7 | Q9BQF6 | inhibition, % at 5 µM | recombinant SENP7, Z-RLRGG-aminoluciferin luminescence, 40 min | 330,000 compounds, 1.5% hits;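 active = inhibition above about 50% at the single test dose, limit read from the data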;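 also: plate controls were DMSO with enzyme for no effect and no enzyme buffer wells for full effect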
Target sequence (Q9BQF6 706-1050 limits assumed): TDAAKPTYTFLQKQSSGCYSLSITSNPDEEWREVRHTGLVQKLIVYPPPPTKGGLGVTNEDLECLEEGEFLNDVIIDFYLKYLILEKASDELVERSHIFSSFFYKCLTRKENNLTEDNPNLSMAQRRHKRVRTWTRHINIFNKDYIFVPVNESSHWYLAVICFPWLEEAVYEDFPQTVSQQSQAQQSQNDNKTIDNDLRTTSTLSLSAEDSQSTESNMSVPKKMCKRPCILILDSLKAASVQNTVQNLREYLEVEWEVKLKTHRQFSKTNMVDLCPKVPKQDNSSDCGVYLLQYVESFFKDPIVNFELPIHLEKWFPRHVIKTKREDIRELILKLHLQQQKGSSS
SENP8 confirm: confirmation of human SENP8 protease inhibitors; shares compounds with SENP7 block; Recombinant SENP8, Z-RLRGG-aminoluciferin luminescence, 60 min; inhibition, % at 12.5 µM; 6,200 compounds, 40% hits; AID 488912;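 active = mean inhibition across replicates above about 50%, limit read from the data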
SENP6 conf: confirmation of human SENP6 protease inhibitors; recombinant SENP6, Z-RLRGG-aminoluciferin luminescence; 6,200 compounds, 58% hits; shares compounds with SENP7 block; inhibition, % at 12.5 µM; AID 488915
SENP7 conf: human SENP7 inhibition, confirmed | shares compounds with SENP7 block | recombinant SENP7, Z-RLRGG-aminoluciferin luminescence, 40 min | inhibition, % at 12.5 µM | 6,200 compounds, 69% hits
Casp3 SENP sel: inhibits human caspase-3 in SENP selectivity test; shares compounds with SENP7 block; inhibition, % at 12.5 µM; 6,200 compounds, 60% hits; AID 488918; purified caspase-3, Z-DEVD-aminoluciferin luminescence, 60 min;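 active = mean inhibition above about 50%, limit read from the data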;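 also: plate controls were enzyme with DMSO for no effect and wells without caspase-3 for full effect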
SENP luc ctr: luminescence interference (SENP counter-screen). Pre-incubated SENP8/Z-RLRGG-aminoluciferin, luciferase luminescence interference. shares compounds with SENP7 block. 6,200 compounds, 39% hits. inhibition, % at 12.5 µM. AID 488919;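 active = mean inhibition above about 50% when retested at one dose, limit read from the data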;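 also: plate controls were DMSO wells with completed reaction for no effect and substrate without enzyme for full effect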
Numbers without * were called inactive; · = no result shown. This is a sample that favours compounds with a hit; in the whole collection about 2.5% have one here.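 The calls were made as follows, unless noted: active = mean inhibition above about 50% in the one-dose retest (limit read from the data); inactive = the rest.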

SMILES	SENP8 block-1	SENP6 block	SENP1 inh	SENP8 block-2	SENP7 block	SENP8 confirm	SENP6 conf	SENP7 conf	Casp3 SENP sel	SENP luc ctr
O=C(NCC1CC1)c1ccc2c3n(nc2c1)-c1ccccc1CO3	-224	82*	-3	78*	68*	83*	84*	98*	92*	80*
CC1CCCCC12NC(=O)N(CC(=O)OCc1cccc(F)c1)C2=O (centres undefined)	-3	3	0	10	-6	·	·	·	·	·
Cc1ccc(N(CC(=O)NCc2ccco2)C(=O)CCC(=O)Nc2nccs2)cc1C	6	-17	0	-10	0	·	·	·	·	·
O=C(Nc1cccc(Cl)c1)c1cc(-c2ccco2)on1	-5	83*	-2	78*	87*	36	81*	97*	77*	42
Cc1ccc(NC(=O)COC(=O)CC2CCCC2)cc1Cl	28	0	2	-6	7	·	·	·	·	·
Cn1c(=O)n(Cc2ccccc2)c(=O)c2c1nc(NCC1CCCO1)n2Cc1ccccc1 (centres undefined)	16	-8	1	1	5	·	·	·	·	·
COc1ccc2c(c1)CCC/C2=N/OC(=O)c1ccccc1OC	5	-2	2	-3	10	·	·	·	·	·
COc1ccc(OCc2nnc(SCC(=O)Nc3ccccc3Cl)o2)cc1	7	-17	-1	1	0	·	·	·	·	·
O=C(Nc1cccc(O)c1)c1cccc(S(=O)(=O)N2CCCCCC2)c1	1	-11	-1	-12	-4	·	·	·	·	·
O=[N+]([O-])c1ccc(/C=N/n2cnc3ccccc32)s1	36	73*	-10	2	34	15	25	16	2	0
N#CC(C#N)=Cc1c(N2CCN(c3ccccc3)CC2)nc2ccccn2c1=O	-52	21	-72	3	4	·	·	·	·	·
Cc1ccc(C(=O)Nc2ncc3c(Cl)cccc3n2)cc1	4	88*	2	81*	91*	83*	93*	99*	93*	52*
Cn1nccc1C(=O)Nc1ccc2c(c1)OCCO2	14	81*	1	55*	71*	58*	58*	88*	88*	65*
CC(/C=C1\SC(=S)N(CCC(=O)Nc2cccc(C(=O)O)c2)C1=O)=C\c1ccccc1	17	-2	-6	5	5	·	·	·	·	·
O=C(/C=C/Nc1ccc(S(=O)(=O)Nc2ncccn2)cc1)c1cccs1	-453	5	-34	-3	5	·	·	·	·	·
O=C(/C=C/c1ccc(OC2CSC2)cc1)c1ccccc1	11	38	1	54*	55*	-2	15	6	-7	26
Cc1ccccc1C(=O)O/N=C(\N)c1ccncc1	5	62*	1	30	65*	42	41	79*	81*	55*
c1ccc(-c2noc(-c3ccc4ccccc4c3)n2)cc1	-25	92*	1	90*	98*	12	9	2	43	4
CC(/C=N/NC(=O)c1cccs1)=C\c1ccccc1	-38	3	-1	71*	77*	13	81*	93*	63*	20
O=C(CCn1cccn1)Nc1ccc2c(c1)OCO2	5	5	0	4	4	·	·	·	·	·
COc1ccc(-n2c(C)cc(/C=C3/SC(=S)N(C)C3=O)c2C)cc1	19	·	-27	·	·	·	·	·	·	·
Cc1cc(C)cc(NC(=S)Nc2cccc3cnccc23)c1	-122	81*	-5	81*	37	6	19	4	-3	-3
CCn1c(N)nc2c1c(=O)n(C)c(=O)n2C	26	-9	-1	1	-4	·	·	·	·	·
CN(C)c1ccc(NC(=O)Nc2cccc(Cl)c2)cc1	17	89*	3	80*	88*	76*	85*	99*	82*	66*
CC1(C)CC(=O)C(C=Nc2ccc3[nH]ncc3c2)=C(O)C1	-104	3	-3	-4	5	·	·	·	·	·
SMILES	SENP8 block-1	SENP6 block	SENP1 inh	SENP8 block-2	SENP7 block	SENP8 confirm	SENP6 conf	SENP7 conf	Casp3 SENP sel	SENP luc ctr
CC(=O)c1cnc2cc(-c3ccc(C)cc3)nn2c1C	-268	67*	-1	45	-1	50*	33	72*	66*	17
O=C(/C=C/c1ccccc1)CC(=O)c1ccccc1O	-8	-35	-11	-24	-22	·	·	·	·	·
Cn1ccc(C(=O)Nc2ccc3c(c2)OCCO3)n1	1	44	4	24	49	·	·	·	·	·
Nc1ccc(-c2nc3ccccc3[nH]2)cc1	-414	70*	3	48	65*	49	47	83*	82*	66*
O=C(O)c1ccc(N/N=C/c2ccc(-c3cc(Cl)ccc3Cl)o2)cc1	-452	76*	-36	53*	-5	-4	85*	86*	2	29
CC(C)C[C@H](NC(=O)N1c2ccccc2NC(=O)[C@@H]1C(C)C)C(=O)N[C@@H](Cc1ccccc1)C(=O)O	16	2	1	1	4	·	·	·	·	·
O=C(Nc1ccc(F)cc1)C(CCc1ccccc1)N1CCN(c2cccc(C(F)(F)F)n2)CC1 (centres undefined)	6	·	-9	·	·	·	·	·	·	·
O=C(NNC(=S)Nc1ccccc1Cl)c1ccccc1	1	65*	3	56*	91*	16	22	28	28	34
COc1ccc(C)cc1N1CC(C(=O)Nc2cccc(C(=O)NC3CC3)c2)CC1=O (centres undefined)	15	·	0	·	·	·	·	·	·	·
Cc1ccccc1Nc1cc2ccccc2c(=O)[nH]1	1	91*	-17	97*	95*	92*	98*	95*	96*	14
O=C(Nc1ccc2c(c1)oc1ccccc12)c1ccc2c(c1)OCO2	-17	26	0	10	61*	-6	7	7	4	3
O=[N+]([O-])c1cccnc1Nc1ccc(Cl)cc1	33	·	2	·	·	·	·	·	·	·
COc1ccc2cc(-c3csc(-c4cccnc4)n3)ccc2c1	-134	5	-4	-13	67*	17	12	15	10	0
O=C(O)c1cc(N/N=C/C(Cl)=C/c2ccccc2)ccc1Cl	-36	88*	-33	96*	89*	98*	99*	101*	38	97*
